Experimental findings from ChEMBL document CHEMBL2390899, “Synthesis of new 18F-radiolabeled silicon-based nitroimidazole compounds” (Bioorg Med Chem, 2013) are described below.

Data set [1] is described as follows: Half life of the compound. Format: physicochemical.
A short description of data set [2]: Half life of the compound in saline at pH 5.5 by radio-HPLC and radio-TLC analysis. Format: physicochemical. In outline:
(§1)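 Aqueous saline (pH 5.5) samples of the 18F compound were analysed by radio-HPLC and radio-TLC at 5, 15, 30, 60 and 120 min to follow hydrolysis of the Si–F bond. Hydrolysis was followed up to 180 min. Half-life was taken from the decay of intact tracer.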

Data set [3] can be described thus: Half life human plasma by radio-HPLC and radio-TLC analysis. It is filed as ADME, cell-free. In outline:
(§2)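 The 18F-labelled compound was incubated in human plasma at 37 °C and monitored by radio-HPLC and radio-TLC for at least 120 min. The intact fraction and the half-life were obtained from this time course.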

The nature of data set [4]: Lipophilicity, log D of the compound at pH 4. It is filed as physicochemical. The conditions noted are these: buffer.
The test system of a further data set is Intestine. The data set can be described thus: Biodistribution in Wistar rat intestine at 10 MBq after 90 mins by PET analysis. Format: ADME, organism-based. The conditions noted are these: in vivo, 1.5 h.
A short description of data set [5]: Chemical stability of the compound in saline after 180 mins at pH 5.5 by radio-HPLC and radio-TLC analysis. The conditions noted are these: buffer, pH 5.5, 3 h. It is filed as physicochemical. In outline:
as §1

Data set [6] in a line: Drug degradation in water at pH 7.4 by radio-HPLC and radio-TLC analysis. It is filed as physicochemical. Particulars: read-out: Drug degradation. In outline: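 Decomposition of the 18F compound in water at pH 7.4 was followed by radio-HPLC and radio-TLC, read after 120 min.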
A further data set relates to Liver. Nature of the data set: Biodistribution in Wistar rat liver at 10 MBq after 90 mins by PET analysis. It is filed as ADME, organism-based. The conditions noted are these: in vivo, 1.5 h.
The next data set concerns Muscle tissue. Nature of the data set: Biodistribution in Wistar rat muscle at 10 MBq after 90 mins by PET analysis. Format: ADME, organism-based. Particulars: in vivo, 1.5 h.
Data set [7] can be described thus: Chemical stability of the compound in saline after 2 hrs at pH 5.5 by radio-HPLC and radio-TLC analysis. It is filed as physicochemical. Particulars: read-out: Stability. In outline:
as §1

A short description of data set [8]: Lipophilicity, log D of the compound at pH 7.4. It is filed as physicochemical. The conditions noted are these: buffer.
For data set [9], the species on record is Rattus norvegicus. Nature of the data set: Biodistribution in Wistar rat femur bone at 10 MBq after 90 mins by PET analysis. It is filed as ADME, organism-based, Bone element. The conditions noted are these: in vivo, 1.5 h.
Data set [10] is filed under the species Rattus norvegicus. Nature of the data set: Biodistribution in Wistar rat bladder at 10 MBq after 90 mins by PET analysis. The conditions noted are these: in vivo, 1.5 h. It is filed as ADME, organism-based, Urinary bladder/Urine.
A further data set relates to Heart. The data set can be described thus: Biodistribution in Wistar rat heart at 10 MBq after 90 mins by PET analysis. Format: ADME, organism-based. Particulars: in vivo, 1.5 h.
A short description of data set [11]: Metabolic stability in human plasma assessed as compound remaining after 2 hrs by radio-HPLC and radio-TLC analysis. It is filed as ADME, cell-free. The conditions noted are these: read-out: Stability. In outline: as §2
The nature of data set [12]: Octanol-water partition coefficient, log P of the compound. Format: physicochemical. In outline: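 LogP was calculated as clogP with ChemDraw 11.0.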

Structures are written as SMILES.

In the case of `O=[N+]([O-])c1nccn1CCC[Si]([18F])(c1cccc2ccccc12)c1cccc2ccccc12`, the half-life in data set [1] amounted to 2.17 h.

On to `O=C(Cn1ccnc1[N+](=O)[O-])NCCC[Si]([18F])(c1cccc2ccccc12)c1cccc2ccccc12`, for which the half-life in data set [2] is 1 h; in data set [3], less than 5 min. Further, in [4], the logD amounted to 0.12.

Turning to `O=[N+]([O-])c1nccn1CCOCCOCc1cn(CCC[Si]([18F])(c2cccc3ccccc23)c2cccc3ccccc23)nn1`, the half-life in data set [2] is 1 h; in data set [3], less than 5 min.

For `CC(C)(C)[Si]([18F])(c1cccc(C(=O)NCCn2ccnc2[N+](=O)[O-])c1)C(C)(C)C`, the SUV with Intestine is given as 6.5%; in the data set on Liver, 7.3%; with Muscle tissue it was 0.3%; in the data set filed under Rattus norvegicus [9], 2.8%; in the data set listed under Rattus norvegicus [10], 9.5%; in the data set with Heart, 0.5%. Moreover, the Stability entry in [5] is “Stable”. Further, the degraded in data set [6] is less than 10%. Besides, the remaining at 2 h in [7] worked out at 100%; in [11], 85%. Further, the logD in [8] amounted to 2.12.

On to `O=C(Cn1ccnc1[N+](=O)[O-])NCC(F)(F)C(F)(F)F`, for which the P in [12] was found to be 5.7.
